One block for each compound: values may come before it. Residues, ends and D or L forms follow the SMILES beside them. *: point of attachment. Cbz = O=C(OCc1ccccc1)*; Boc = CC(C)(C)OC(=O)*; OBn = c1ccc(CO*)cc1; OtBu = CC(C)(C)O*
What was measured:
[1] = test system: H727 cells; test: Cell viability assay; type: cell-based
[2] = in vivo; cited from earlier work
[3] = test system: Cfz-resistant RPMI8226 cells; test: Cell viability assay; type: cell-based, human
Summary of the method: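 Resistant RPMI8226 subline derived by stepwise Cfz exposure up to 80 nM over ~6 months, kept in 80 nM, then grown Cfz-free ~1 week before assay. Parental and resistant cells in RPMI1640/10% FBS, plated 10 000/well; compounds added 24 h after plating. MTS read after 72 h. IC50 by nonlinear regression; triplicates, or three independent experiments for the reference.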

[4] = test system: primary MM cells; test: Cell viability of primary MM cells; type: cell-based, human; settings: 48 h; for Cytotoxic effects in primary MM samples, Btz-resistant versus PI-naïve: 10 μM, nine samples, Figure 5B,C
Summary of the method: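 Bone-marrow aspirates from patients; CD138+ plasma cells isolated by positive bead selection, purity checked by flow cytometry. Donors were six Btz/Cfz-naïve and eight relapsed on Btz. Plated 20 000 cells/well in IMDM with 10% FBS. Exposed to test compound (50 nM or 10 μM) for 48 h. Percentage viable cells measured by CellTiter-Glo luminescence.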

[5] = biological target: β1i/LMP2 of human 20S immunoproteasome (Homo sapiens, UniProt P28065); test: Enzyme kinetics assay, β1i/LMP2 activity of purified human 20S immunoproteasome; type: biochemical; settings: 20S purified immunoproteasome, Figure 7
Summary of the method: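 Purified human 20S immunoproteasome in pH 8.0 Tris-HCl buffer (0.5 mM EDTA, 0.035% SDS), incubated 1 h with graded inhibitor concentrations. LMP2 activity measured with Ac-PAL-AMC (100 μM final) by AMC fluorescence (360/460 nm) every minute for 1 h. Linear-regression initial rates normalized to vehicle control; IC50 by nonlinear fit.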

[6] = In vitro metabolic stability in rat liver homogenates; type: in vitro ADME; settings: 1 μM, 5, 10 and 20 min, 37 °C, Figure 8B
Summary of the method: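 Livers from 8-week-old male Sprague-Dawley rats, PBS-washed and homogenized in five-fold volume PBS (pH 7.4) per gram. Homogenate prewarmed to 37 °C, spiked to 1 μM final, n = 3. Samples taken at 0, 5, 10 and 20 min, quenched in four-fold ice-cold acetonitrile with 0.5 μM chlorpropamide internal standard. Remaining drug quantified by LC-MS/MS (positive-ion SRM).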

[7] = test system: proteasome chymotrypsin-like (CT-L, β5/β5i) activity; type: biochemical, human; settings: RPMI8226 cell lysate, Figure 7
Summary of the method: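 RPMI 8226 lysate in 20 mM Tris-HCl, 0.5 mM EDTA, 0.035% SDS, pH 8.0, preincubated 1 h with a range of inhibitor concentrations. Suc-LLVY-AMC added at 100 μM final. AMC fluorescence (ex 360/em 460 nm) read each minute for 1 h. Initial slopes normalized to vehicle wells; IC50 from nonlinear regression.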

[8] = test system: β1i subunit; settings: cited from earlier work
[9] = test system: β5 subunit; settings: cited from earlier work
[10] = 72-h IC50 values, H727 versus H23, Figure 3B

SMILES: CC(C)C[C@H](NC(=O)[C@H](Cc1ccccc1)NC(=O)c1cnccn1)B(O)O [Btz, bortezomib]
Cytotoxicity in H727 cells compared with H23 cells ([1]; human, 72 h): comparable cytotoxicity in H727 and H23 cells

SMILES: CC(C)C[C@H](NC(=O)[C@H](CCc1ccccc1)NC(=O)CN1CCOCC1)C(=O)N[C@@H](Cc1ccccc1)C(=O)N[C@@H](CC(C)C)C(=O)[C@@]1(C)CO1 [Cfz, carfilzomib]
Plasma half-lives [2]: less than 1 h | Increase in IC50 values in Cfz-resistant RPMI8226 cells ([3]; versus parental RPMI8226, 72 h MTS, Figure 4A): greater than 35 fold | Sensitivity of primary MM samples, Btz-relapsed versus PI-naïve patients ([4]; 50 nM, 14 donors, Figure 5A): tended to be less responsive to Cfz

SMILES: CCCCCCC(=O)N[C@@H](C)C(=O)N[C@@H](CC(C)C)C(=O)[C@@]1(CO)CO1 [Compound 5, N-((S)-1-((S)-1-((R)-2-(Hydroxymethyl)oxiran-2-yl)-4-methyl-1-oxopentan-2-ylamino)-1-oxopropan-2-yl)heptanamide]
Cytotoxic activity in cancer cell lines relative to UK101 ([1]; H23, H727 and Cfz-resistant RPMI8226 cells, MTS, Figure 6B): considerably improved the cytotoxic activity

IC50 against β1i activity compared with Cfz [5]: IC50 values similar to that of Cfz | Metabolic stability compared with Cfz [6]: more stable than Cfz | IC50 against CT-L (β5/β5i) activity compared with Cfz [7]: IC50 values similar to that of Cfz
SMILES: CC(C)C[C@H](NC(=O)[C@H](CCc1ccccc1)NC(=O)CN1CCOCC1)C(=O)N[C@@H](Cc1ccccc1)C(=O)N[C@@H](CC(C)C)C(=O)[C@@]1(CO)CO1 [Compound 9, (S)-N-((S)-1-((S)-1-((R)-2-(Hydroxymethyl)oxiran-2-yl)-4-methyl-1-oxopentan-2-ylamino)-1-oxo-3-phenylpropan-2-yl)-4-methyl-2-((S)-2-(2-morpholinoacetamido)-4-phenylbutanamido)-pentanamide]
Improvement in potency as compared to Cfz ([3]; Cfz-resistant RPMI8226 cells, Figure 7): almost three-fold improvement in potency

IC50 against β1i activity compared with Cfz [5]: IC50 values similar to that of Cfz | IC50 against CT-L (β5/β5i) activity compared with Cfz [7]: IC50 values similar to that of Cfz
SMILES: CC(C)C[C@H](NC(=O)[C@H](CCc1ccccc1)NC(=O)CN1CCOCC1)C(=O)N[C@@H](Cc1ccccc1)C(=O)N[C@@H](CC(C)C)C(=O)[C@@]1(COS(C)(=O)=O)CO1 [Compound 12, ((S)-2-((4S,7S,10S,13S)-10-Benzyl-7-isobutyl-15-methyl-1-morpholino-2,5,8, 11-tetraoxo-4-phenethyl-3,6,9, 12-tetraazahexadecanecarbonyl)oxiran-2-yl)methylmethane-sulfonate]
Potency against H727 cells compared with Cfz ([1]; Cfz-resistant H727 cells, Figure 7): less potent than Cfz

SMILES: CC(C)C[C@@H](C=O)NC(=O)[C@H](CC(C)C)NC(=O)[C@H](CC(C)C)NC(=O)OCc1ccccc1 [MG-132] (Cbz-Leu-Leu-Leu-aldehyde)
Cytotoxicity in H727 cells compared with H23 cells [1, 10]: comparable cytotoxicity in H727 and H23 cells

SMILES: CCCCCCC(=O)N[C@@H](C)C(=O)N[C@@H](CC(C)C)C(=O)[C@@]1(CO[Si](C)(C)C(C)(C)C)CO1 [UK101]
Inhibition of β1i subunit, concentration range [8]: nanomolar concentration ranges | Inhibition of β5 subunit (CT-L activity), concentration range [9]: micromolar concentration ranges | Cytotoxic effects in primary MM samples, Btz-resistant versus PI-naïve [4]: similar

SMILES: CCCCCCC(=O)N[C@@H](CO)C(=O)N[C@@H](CC(C)C)C(=O)[C@@]1(COCOCCOC)CO1 [UK102]
Cytotoxic effects in primary MM samples, Btz-resistant versus PI-naïve [4]: similar

SMILES: CC(=O)N[C@@H](CSC(=O)[C@]1([C@@H](O)C(C)C)NC(=O)[C@H](C)[C@@H]1O)C(=O)O [lactacystin]
Cytotoxicity in H727 cells compared with H23 cells [1, 10]: not as effective in H727 cells as in H23 cells

SMILES: CC(C)(C)OC(=O)N[C@@H](CC(=O)OCc1ccccc1)C(=O)N[C@@H](CCCCNC(=O)OCc1ccccc1)C(=O)OC(C)(C)C [reversin 121] (Boc-Asp(OBn)-Lys(Cbz)-OtBu)
Restoration of Cfz sensitivity by P-gp inhibitor ([3]; Cfz-resistant RPMI8226, Supporting Information S2): almost completely restored Cfz sensitivity
